According to PMC7845017 (ACS Central Science, 2021):

Legend:
Test in all cases: Broth microdilution MIC
E. coli W3110 = type: cell-based, Escherichia coli; details: E. coli W3110, Müller-Hinton medium, 16–20 h at 37 °C; at least two independent duplicates
Outline: (§1)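 MIC reported in μg/mL. Each strain was grown in Müller-Hinton medium and incubated for 16–20 h at 37 °C. Every strain was tested in at least two independent duplicates.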

A. baumannii ATCC 19606 = type: cell-based, Acinetobacter baumannii; details: A. baumannii ATCC 19606, Müller-Hinton medium, 16–20 h at 37 °C; at least two independent duplicates
Outline: as §1

P. aeruginosa PAO1 = type: cell-based, Pseudomonas aeruginosa; details: P. aeruginosa PAO1, Müller-Hinton medium, 16–20 h at 37 °C; at least two independent duplicates
Outline: as §1

K. pneumoniae NCTC418 = type: cell-based, Klebsiella pneumoniae; details: K. pneumoniae NCTC418, Müller-Hinton medium, 16–20 h at 37 °C; at least two independent duplicates
Outline: as §1

| Substance | E. coli MIC (E. coli W3110) | A.baumannii MIC (A. baumannii ATCC 19606) | P. aeruginosa MIC (P. aeruginosa PAO1) | K. pneumoniae MIC (K. pneumoniae NCTC418) |
| --- | --- | --- | --- | --- |
| ILPWKWPWWPWRR [sr-Indo] | 16 µg/mL | 8 µg/mL | >64 µg/mL | 16 µg/mL |
| KYKKALKKLAKLL [rac-SB1] | 1 µg/mL | 2 µg/mL | 2 µg/mL | 16 µg/mL |
| KYKKALKKLAKLL [sr-SB1] | 32 µg/mL | >64 µg/mL | >64 µg/mL | >64 µg/mL |
| KYKKALKKLAKLL [sr^1/3-SB1] | 16 µg/mL | >64 µg/mL | >64 µg/mL | >64 µg/mL |
| KYKKALKKLAKLL [sr^3/1-SB1] | 16 µg/mL | >64 µg/mL | >64 µg/mL | >64 µg/mL |
| VQWRAIRVRVIR [sr-DJK5] | 16 µg/mL | >64 µg/mL | >64 µg/mL | >64 µg/mL |
| polymyxin B [PMB, reference compound] | 0.25 µg/mL | 0.25 µg/mL | 0.25 µg/mL | 0.25 µg/mL |
